Reference: ChEMBL document CHEMBL3351654, “Synthesis, biological evaluation, and 3D QSAR study of 2-methyl-4-oxo-3-oxetanylcarbamic acid esters as N-acylethanolamine acid amidase (NAAA) inhibitors” (J Med Chem, 2014)

target: T1, N-acylethanolamine-hydrolyzing acid amidase (Rattus norvegicus, UniProt Q5KTC7); assay: Inhibition of NAAA in Sprague-Dawley rat lung assessed as inhibition of hydrolysis of 10-cis-heptadecenoylethanolamide by UPLC/MS method; settings: read-out: IC50
T1 sequence (Q5KTC7 whole entry): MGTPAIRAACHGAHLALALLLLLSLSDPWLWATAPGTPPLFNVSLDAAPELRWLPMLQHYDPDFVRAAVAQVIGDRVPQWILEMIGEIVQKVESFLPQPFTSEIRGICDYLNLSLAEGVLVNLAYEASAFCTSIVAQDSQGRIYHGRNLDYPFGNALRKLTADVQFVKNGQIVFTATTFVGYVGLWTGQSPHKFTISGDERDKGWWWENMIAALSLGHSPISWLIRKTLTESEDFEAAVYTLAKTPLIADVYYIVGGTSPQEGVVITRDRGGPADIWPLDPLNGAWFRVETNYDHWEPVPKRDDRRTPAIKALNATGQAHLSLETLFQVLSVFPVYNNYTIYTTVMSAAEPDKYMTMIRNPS
Outline: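 Native NAAA enzyme prepared from rat lungs, not a recombinant construct. The substrate, 10-cis-heptadecenoylethanolamide, is an unnatural fatty acid ethanolamide. Inhibition of its hydrolysis was measured, and the median inhibitory concentration (IC50) was reported.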

IC50 [nM] | SMILES
2090 | C[C@@H]1OC(=O)[C@@H]1NC(=O)OCc1ccccc1
6350 | C[C@@H]1OC(=O)[C@@H]1NC(=O)OC(C)(C)C
760 | CCCCCOC(=O)N[C@H]1C(=O)O[C@H]1C
240 | C[C@@H]1OC(=O)[C@@H]1NC(=O)OCCCCCc1ccc(F)cc1
288 | C[C@@H]1OC(=O)[C@@H]1NC(=O)OCCCCCl
3760 | CCCCC1(OC(=O)N[C@H]2C(=O)O[C@H]2C)COC1
520 | C[C@@H]1OC(=O)[C@@H]1NC(=O)OC1(CCCCc2ccccc2)COC1
39 | C[C@@H]1OC(=O)[C@@H]1NC(=O)OCCCCCCCc1ccccc1
20 | C[C@@H]1OC(=O)[C@@H]1NC(=O)OCC#Cc1ccccc1
11 | C[C@@H]1OC(=O)[C@@H]1NC(=O)OCc1ccc(-c2ccc(F)cc2)cc1
29 | Cc1ccc(-c2ccc(COC(=O)N[C@H]3C(=O)O[C@H]3C)cc2)cc1
36 | C[C@@H]1OC(=O)[C@@H]1NC(=O)OCc1ccc(-c2ccc(C(F)(F)F)cc2)cc1
15 | CCCCc1ccc(COC(=O)N[C@H]2C(=O)O[C@H]2C)cc1
22 | C[C@@H]1OC(=O)[C@@H]1NC(=O)OCc1ccc(C(C)(C)C)cc1
28 | C[C@@H]1OC(=O)[C@@H]1NC(=O)OCc1ccc(-c2sccc2Br)cc1
13 | Cc1ccc2sc(COC(=O)N[C@H]3C(=O)O[C@H]3C)cc2c1
77 | CCCCCCCC#CCOC(=O)N[C@H]1C(=O)O[C@H]1C

SMILES | IC50 [nM]
C[C@@H]1OC(=O)[C@@H]1NC(=O)OCc1ccc(-c2ccsc2)cc1 | 22
C[C@@H]1OC(=O)[C@@H]1NC(=O)OCc1ccc(C2CCCCC2)cc1 | 7
C[C@@H]1OC(=O)[C@@H]1NC(=O)OCc1ccc(OC2CCCCC2)cc1 | 23
C[C@@H]1OC(=O)[C@@H]1NC(=O)OCc1ccc2c(c1)OCO2 | 176

same assay, conditions: read-out: pIC50 (converted)

IC50 [nM] | SMILES
52.5 | C[C@@H]1OC(=O)[C@@H]1NC(=O)OCCCCCc1ccccc1
316 | C[C@@H]1OC(=O)[C@@H]1NC(=O)OC(C)(C)CCCCc1ccccc1
7.24 | C[C@@H]1OC(=O)[C@@H]1NC(=O)OCc1ccc(-c2ccccc2)cc1
85.1 | C[C@@H]1OC(=O)[C@@H]1NC(=O)OCCCc1ccccc1
44.7 | CCCCCCCOC(=O)N[C@H]1C(=O)O[C@H]1C
51.3 | C[C@@H]1OC(=O)[C@@H]1NC(=O)OCCCOCc1ccccc1
148 | C[C@@H]1OC(=O)[C@@H]1NC(=O)OCCOCCc1ccccc1

SMILES | IC50 [nM]
C[C@@H]1OC(=O)[C@@H]1NC(=O)OCc1ccc(-c2ccsc2)cc1 | 20.9
